Laboratory results reported in publication PMC7612593 (Nature, 2022).

Tests used:
β3δ GABAAR = target: T1, β3δ GABAAR (Homo sapiens, UniProt O14764+P28472); test: whole-cell patch clamp electrophysiology on β3δ cells; type: cell-based; conditions: for enhancement of GABA current by histamine: 300 μM histamine with 100 nM GABA
T1 sequence (P28472 26-473): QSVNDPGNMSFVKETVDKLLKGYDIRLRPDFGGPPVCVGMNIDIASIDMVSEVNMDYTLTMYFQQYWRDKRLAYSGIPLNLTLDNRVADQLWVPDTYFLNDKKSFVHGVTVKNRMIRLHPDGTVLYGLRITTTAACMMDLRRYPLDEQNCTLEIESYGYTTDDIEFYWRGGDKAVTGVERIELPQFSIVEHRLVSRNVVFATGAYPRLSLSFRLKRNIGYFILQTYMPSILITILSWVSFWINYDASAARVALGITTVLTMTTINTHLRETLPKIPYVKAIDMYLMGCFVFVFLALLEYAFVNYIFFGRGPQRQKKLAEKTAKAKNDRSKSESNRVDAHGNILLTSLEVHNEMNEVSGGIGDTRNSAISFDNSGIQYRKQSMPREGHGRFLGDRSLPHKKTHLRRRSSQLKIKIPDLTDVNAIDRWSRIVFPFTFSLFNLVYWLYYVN
T1 sequence (O14764 17-452 limits assumed): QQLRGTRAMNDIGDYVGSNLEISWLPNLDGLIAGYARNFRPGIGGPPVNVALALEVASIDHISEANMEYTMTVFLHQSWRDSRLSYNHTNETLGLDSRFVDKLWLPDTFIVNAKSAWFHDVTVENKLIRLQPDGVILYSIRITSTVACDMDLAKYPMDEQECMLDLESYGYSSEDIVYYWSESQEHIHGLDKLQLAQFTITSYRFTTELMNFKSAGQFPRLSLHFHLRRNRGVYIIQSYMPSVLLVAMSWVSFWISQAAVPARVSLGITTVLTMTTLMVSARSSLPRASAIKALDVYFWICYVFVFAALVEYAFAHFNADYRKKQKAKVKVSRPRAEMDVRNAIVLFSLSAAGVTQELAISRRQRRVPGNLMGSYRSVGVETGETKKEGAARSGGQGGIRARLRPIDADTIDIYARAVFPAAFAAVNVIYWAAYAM
Summary of the method: (§1)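 Cells on coverslips were induced with tetracycline (2 μg/ml, 28–32 h); β3δ cells were the β3 line transiently transfected with δ. Whole-cell clamp at –50 mV, 20–22 °C, pH 7.4 bath, KCl/Mg-ATP pipette. […] One-way ANOVA.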

α4β3 GABAAR = α4β3 GABAAR (Homo sapiens, UniProt P28472+P48169); test: whole-cell patch clamp electrophysiology on α4β3 cells; type: cell-based; conditions: for enhancement of GABA current by histamine: 300 μM histamine with 100 nM GABA
Summary of the method: as §1

α4β3δ GABAAR [1] = target: α4β3δ GABAAR (Homo sapiens, UniProt O14764+P28472+P48169); test: whole-cell patch clamp electrophysiology on the α4β3δ cell line; type: cell-based; conditions: for receptors gated, % of total receptors gated by 10 mM GABA + 30 μM Etomidate: 10 mM each ligand, 2 s first pulse of two-pulse protocol, mean ± SD; for Hill coefficient: Hill plot of normalized peak amplitude against agonist concentration
β3 GABAAR = target: T2, β3 GABAAR (Homo sapiens, UniProt P28472); test: whole-cell patch clamp electrophysiology on β3 cells; type: cell-based; conditions: for enhancement of GABA current by histamine: 300 μM histamine with 100 nM GABA
T2 sequence (P28472 26-473): T1 sequence (P28472 26-473)
Summary of the method: as §1

α1β3γ2 GABAAR = α1β3γ2 GABAAR (Homo sapiens, UniProt P14867+P18507+P28472); test: radioligand assay, competition with pre-bound [3H]Ro15-4513, α1β3γ2 cell line; type: binding; conditions: membranes from α1β3γ2 cell line
α4β3γ2 GABAAR = α4β3γ2 GABAAR (Homo sapiens, UniProt P18507+P28472+P48169); test: radioligand assay, competition with pre-bound [3H]Ro15-4513, α4β3γ2 cell pool; type: binding; conditions: membranes from α4β3γ2 cell pool
α4β3δ GABAAR [2] = conditions: cited from earlier work

NCCCC(=O)O [GABA, γ-aminobutyric acid]
gating by GABA (β3δ GABAAR; 200 μM GABA, 8 s pulse): not gated | activation of currents by GABA (α4β3 GABAAR; 100 nM GABA): barely | activation of currents by GABA (α4β3δ GABAAR [1]; 100 nM GABA): robustly activates currents | receptors gated, % of total receptors gated by 10 mM GABA + 30 μM Etomidate (α4β3δ GABAAR [1]): 15.0 ± 6.0% | time for deactivating current to reach 50% of its original value (α4β3δ GABAAR [1]; 200 ms pulse of 10 μM GABA in the absence of histamine): 2.7 ± 0.7 s | Hill coefficient (α4β3δ GABAAR [1]): 0.9 | gating by GABA (β3 GABAAR; 200 μM GABA, 8 s pulse): not gated

CCOC(=O)c1ncn2c1CN(C)C(=O)c1cc(N=[N+]=[N-])ccc1-2 [Ro15-4513]
effect on GABA currents (α4β3δ GABAAR [1]; whole-cell electrophysiology recordings, α4β3δ cell line): little effect | binding of Ro15-4513 (α1β3γ2 GABAAR): binds | binding of Ro15-4513 (α4β3γ2 GABAAR): binds

Oc1noc2c1CCNC2 [THIP, 4,5,6,7-tetrahydroisoxazolo[5,4-c]pyridin-3-ol]
potency and efficacy at α4β3δ relative to other receptors subtypes (α4β3δ GABAAR [2]): higher potency and supramaximal efficacy

NCCc1c[nH]cn1 [histamine]
enhancement of GABA current by histamine (β3δ GABAAR): Only modest responses | enhancement of GABA current by histamine (β3δ GABAAR; listed as Histamine): only modestly | enhancement of GABA current by histamine (α4β3 GABAAR): Only modest responses | enhancement of GABA current by histamine (α4β3 GABAAR; listed as Histamine): only modestly | fast and slow time constants of deactivation (α4β3δ GABAAR [1]; 10 μM GABA pulse in the presence of 100 μM histamine, P = 0.03): decreased significantly | fraction of receptors with slow deactivation (α4β3δ GABAAR [1]; 10 μM GABA pulse in the presence of 100 μM histamine, P = 0.04): increased | enhancement of GABA current by histamine (α4β3δ GABAAR [1]; 300 μM histamine with 100 nM GABA): robustly enhances | receptors gated, % of total receptors gated by 10 mM GABA + 30 μM Etomidate (α4β3δ GABAAR [1]): 50.2 ± 11.0% | time for deactivating current to reach 50% of its original value (α4β3δ GABAAR [1]; 200 ms pulse of 10 μM GABA in the presence of 100 μM histamine): 1.0 ± 0.4 s | decrease in peak current amplitude of the deactivating currents (α4β3δ GABAAR [1]; 200 ms pulse of 10 μM GABA, pre-application of 100 μM histamine, n = 4 cells): 74.5 ± 11.9% | Hill coefficient (α4β3δ GABAAR [1]): 1.1 | deactivation of currents following a brief pulse of 10 μM GABA (α4β3δ GABAAR [1]; continuous presence of 100 μM histamine): accelerated | efficacy of histamine relative to GABA (α4β3δ GABAAR [1]; whole-cell currents): 3 fold | enhancement of GABA current by histamine (β3 GABAAR): Only modest responses | enhancement of GABA current by histamine (β3 GABAAR; listed as Histamine): only modestly
